Bioassay records as filed in PubChem BioAssay.
Most compounds without a hit are left out; they make up all but 2.5% or so of the library.
ADAM17 inh: ADAM17 inhibitors, primary screen, biochemical, QFRET; hit rate 0.83% among 370,000; recombinant ADAM17, EDANS/DABCYL FRET peptide cleavage; Disintegrin and metalloproteinase domain-containing protein 17 (Homo sapiens), P78536; inhibition, % at 6.95 µM;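 active = inhibition above the mean of compounds lying between control limits plus 3 SD, set per campaign, cut at about 8.5% in these data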;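 note: 0% = DMSO-only wells as the low control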
ADAM10 inh: human ADAM10 inhibitors, primary screen, biochemical, QFRET, HTS. recombinant ADAM10, EDANS/DABCYL FRET peptide cleavage, 3 h. inhibition, % at 7 µM. hit rate 0.62% among 370,000. AID 720582, 2013;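 active = inhibition above a per-campaign cutoff equal to the mean of compounds falling between control-based bounds plus 3 SD, cut at about 20% in these data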;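 note: 0% = DMSO wells while the 100% control is not disclosed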
JMJD2C inh: inhibitors of GASC-1 histone demethylase, primary screen, biochemical, fluorescence, DELFIA europium | Lysine-specific demethylase 4C (Homo sapiens), Q9H3R0 | GST-JMJD2C(1-420) H3K9me3 demethylation | inhibition, % at 2.35 µM | hit rate 0.069% among 330,000;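 active = more than half of a compound's replicate wells show inhibition beyond 50%, single wells judged on their own value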;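 note: signal counts dimethyl H3K9 product captured on neutravidin plate; 0% = median of DMSO wells and 100% = 0.3 times that DMSO median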
Target sequence (Q9H3R0 1-420 limits assumed): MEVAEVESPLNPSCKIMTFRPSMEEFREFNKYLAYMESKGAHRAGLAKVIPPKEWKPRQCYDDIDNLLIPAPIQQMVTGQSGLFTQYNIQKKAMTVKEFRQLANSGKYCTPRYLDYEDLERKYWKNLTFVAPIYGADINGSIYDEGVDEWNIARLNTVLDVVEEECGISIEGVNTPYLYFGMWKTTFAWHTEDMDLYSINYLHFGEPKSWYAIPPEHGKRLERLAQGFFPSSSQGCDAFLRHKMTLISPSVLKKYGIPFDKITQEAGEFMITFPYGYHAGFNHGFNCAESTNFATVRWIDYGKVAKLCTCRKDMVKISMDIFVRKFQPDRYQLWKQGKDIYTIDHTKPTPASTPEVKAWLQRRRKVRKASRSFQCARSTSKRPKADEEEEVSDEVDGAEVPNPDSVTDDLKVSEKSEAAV
NR2E3 ag-1: NR2E3 agonists in two-hybrid cells, primary screen, cell-based, luminescence, CHO-S, Gal4-NCOR/VP16-NR2E3. Photoreceptor-specific nuclear receptor (Homo sapiens), Q9Y5X4. luciferase. inhibition of corepressor binding, % at 3.98 µM. hit rate 0.35% among 360,000;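 active = inhibition above the mean of all tested compounds plus 3 SD, cut at about 70% in these data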;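 note: 0% = DMSO with NR2E3 transfected cells and 100% = cells lacking NR2E3 construct; higher means lower luciferase signal from less NR2E3 corepressor binding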
NR2E3 ag-2: inhibitors of NR2E3-RetCOR corepressor binding, primary screen, NR2E3 agonist project, biochemical, TR-FRET, GST-NR2E3, biotin-RetCOR | inhibition of corepressor binding, % at 4.78 µM | Photoreceptor-specific nuclear receptor (Homo sapiens), Q9Y5X4 | hit rate 0.12% among 320,000 | 1536-well;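 active = percent inhibition above the cutoff of mean plus 3 SD of all tested compounds, set per screening campaign, cut at about 20% in these data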;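 note: 0% = DMSO wells and 100% = biotin wells as full block of FRET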
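System: GST-NR2E3 and biotin-RetCOR proteins; probe or stimulus: 7 nM biotin-RetCOR; doses: compound at 4.8 µM, single dose; schedule: Compound–protein incubation for 5 h at 4 °C; detection: time-resolved FRET; read-out: percent inhibition; controls: biotin wells as high control, 0.6% DMSO wells as low control; format: 1536-well plates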
proKLK7 act: proKLK7 zymogen activators, primary screen, biochemical, fluorescence intensity | purified proKLK7, EDANS-DABCYL substrate fluorescence; 100% is mature enzyme control, 0% vehicle | activation, % at 7 µM | hit rate 0.9% among 370,000;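 active = activation above the mean of all tested compounds plus 3 SD, computed per campaign excluding outliers beyond control limits, cut at about 13% in these data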
Target sequence (P49862 whole entry, looked up): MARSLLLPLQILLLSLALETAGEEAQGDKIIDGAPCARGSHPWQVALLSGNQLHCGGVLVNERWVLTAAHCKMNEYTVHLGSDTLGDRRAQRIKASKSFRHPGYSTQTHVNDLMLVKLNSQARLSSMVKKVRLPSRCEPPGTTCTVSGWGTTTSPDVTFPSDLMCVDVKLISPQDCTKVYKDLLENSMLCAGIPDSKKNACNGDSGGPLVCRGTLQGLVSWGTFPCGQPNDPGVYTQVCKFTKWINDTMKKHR
NR2E3 ag conf: NR2E3 agonist confirmation in cells, cell-based, luminescence, CHO-S two-hybrid; CHO-S mammalian two-hybrid NR2E3-NCOR, luciferase luminescence; AID 624378, 2012; shares compounds with NR2E3 ag-1; hit rate 51% among 2,300; inhibition, % at 3.98 µM;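 active = average inhibition above a cutoff equal to the mean inhibition of all tested compounds plus one SD, cut at about 70% in these data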;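 note: 0% = DMSO in NR2E3 cells and 100% = DMSO in cells lacking NR2E3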
GAL4-VP16 luc: GAL4-VP16 reporter modulators, confirmation, counter-screen for NR2E3 agonist project, cell-based, luminescence, CHO-S, high throughput. shares compounds with NR2E3 ag-1. CHO-S GAL4-VP16 luciferase reporter. inhibition, % at 3.98 µM. hit rate 29% among 2,300;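 active = mean inhibition above a cutoff equal to the average over all tested compounds plus one standard deviation, cut at about 70% in these data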;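 note: luciferase from a UAS reporter driven by GAL4-VP16 transactivation; 0% = DMSO with VP16-transfected cells and 100% = DMSO with cells lacking VP16; higher means less reporter light so more repression of VP16 activity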
* hit, by the source's call; i = inactive; / = no result given.

SMILES	ADAM17 inh	ADAM10 inh	JMJD2C inh	NR2E3 ag-1	NR2E3 ag-2	proKLK7 act	NR2E3 ag conf	GAL4-VP16 luc
COc1ccc(OC)c(NC(=O)CSc2nnnn2-c2ccc3c(c2)OCO3)c1	-1.1	3.8	-5.9	100.8*	0.3	-0.3	99.9*	39.6
Cc1onc(-c2c(F)cccc2Cl)c1C(=O)Nc1ccc(S(=O)(=O)N2CCOCC2)cc1	1.8	3.8	-5.7	16.0	/	0.2	/	/
COC(=O)C[C@@H]1CC[C@@H]2[C@@H](COc3ccc(NC(=O)c4ccc(F)cc4)cc3C(=O)N2C)O1	-2.8	-5.4	/	/	/	0.5	/	/
Cc1nn(C(C)(C)C)c(C)c1/C=N/OC(=O)Nc1ccc(Cl)cc1	-0.8	3.3	-4.3	97.1*	-1.4	0.4	-3.0	90.6*
Nc1ccn([C@@H]2O[C@H](CO)[C@@H](O)[C@@H]2O)c(=O)n1	-1.6	10.0	2.6	-22.7	-1.7	0.4	/	/
COc1ccccc1-c1cc(C(F)(F)F)c(C#N)c(=O)[nH]1	-418.4	i	-19.1	-15.9	0.1	7.0	/	/
CSc1ccccc1OCc1cc(C(=O)N2CCC(c3ccncc3)CC2)no1	-0.4	6.4	5.1	101.0*	2.3	1.0	92.9*	78.8*
COc1ccc(C(=O)COc2ccc3ccc(=O)oc3c2)cc1	-13.6	-32.4	8.1	-19.9	1.2	1.9	/	/
CC(=O)CC(=O)Nc1ccc(Nc2ccccc2)cc1	2.8	1.9	6.9	0.2	-4.4	-0.7	/	/
COC(=O)c1c(C)oc2ccc(N(C(=O)c3ccncc3)S(=O)(=O)c3ccc(C)cc3)cc12	/	/	26.1	84.8*	-1.3	/	94.7*	83.3*
COc1cc(/C=C/C(=O)Nc2ccc3[nH]c(=O)[nH]c3c2)cc(OC)c1OC	-14.6	-36.0	-31.2	-1.1	3.4	0.9	/	/
CCCCNC(=O)OCCCN1CCC2(CCC(c3ccccc3)CC2)C1=O (stereo unspecified)	1.4	-4.7	/	/	/	-0.1	/	/
COc1ccc(CC(=O)Nc2ccncc2Cl)cc1	0.9	-3.0	0.7	92.4*	-1.8	-0.1	87.4*	70.7*
COc1ccccc1CC(=O)NNC(=O)c1cccs1	-1.3	-1.8	-10.0	-15.3	0.8	-0.1	/	/
CC(=O)Nc1ccc(S(=O)(=O)N[C@@H](C)C(=O)OCC(=O)Nc2ccc3c(c2)OCCO3)cc1	1.3	-5.0	/	-14.5	/	-0.1	/	/
O=C(CCC(=O)N1CCN(c2ccc(Cl)c(Cl)c2)CC1)c1ccccc1	2.7	10.2	5.1	91.3*	0.6	0.7	96.4*	76.2*
COc1cc(/C=C2\COC/C(=C\c3cc(OC)c(OC)c(OC)c3)C2=O)cc(OC)c1OC	1.6	-0.1	-11.9	86.5*	/	0.3	100.5*	82.3*
O=c1c2c(nc3c(-c4ccc(Cl)cc4)c[nH]n13)CCC2	-34.6	-108.2	19.7	77.4*	-5.8	-13.8	66.0	49.6
COc1cc2c(cc1OC)C(=O)N1[C@H]3c4cc(C)ccc4OC[C@@H]3[C@H](c3ccccc3)[C@]1(C)C(=O)N2	2.2	5.3	38.8	-18.4	/	-1.0	/	/
CN(C)c1ccc(C=Cc2ccnc3ccccc23)cc1N	0.1	0.4	/	51.9	/	2.1	23.6	-0.8
CCO[C@@H]1OC(C(=O)N2CCN(Cc3ccccc3)CC2)=C[C@H](c2ccc(C(F)(F)F)cc2)[C@H]1CCCO	-0.4	5.0	1.2	16.1	0.7	0.4	/	/
CNC(=O)CCc1nc(-c2ccc(C(C)(C)C)cc2)no1	2.1	10.9	-0.2	68.1	1.1	0.2	71.1*	76.5*
O=[N+]([O-])c1ccc(NS(=O)(=O)c2ccc(Cl)c(Cl)c2)cc1	2.0	2.4	/	101.4*	/	0.3	99.3*	91.3*
Cc1ccccc1C1C2=C(Nc3[nH]n(-c4ccccc4)c(=O)c31)c1ccccc1C2=O (stereo unspecified)	/	/	4.3	/	-0.7	/	/	/
CC(=O)c1c(C)[nH]c(C(=O)OCCCCN2C(=O)c3ccccc3C2=O)c1C	-0.5	4.8	-0.4	88.8*	-0.1	0.1	96.2*	88.5*
SMILES	ADAM17 inh	ADAM10 inh	JMJD2C inh	NR2E3 ag-1	NR2E3 ag-2	proKLK7 act	NR2E3 ag conf	GAL4-VP16 luc
O=C(c1cc(COc2ccc3ncccc3c2)on1)N1CCCC1	-9.5	-15.1	4.1	83.8*	-0.5	0.1	79.8*	60.9
CC1CCCC(C)N1C(=O)CN1C(=O)NC2(CCCCCC2)C1=O (stereo unspecified)	-1.4	-12.2	/	-4.0	/	-0.4	/	/
CC(C)NC(=O)Nc1ccc2c(c1)C(=O)N([C@H](C)CO)C[C@H](C)[C@@H](CN(C)S(=O)(=O)c1ccccc1)OCCCC[C@@H](C)O2	-3.4	-8.8	/	-27.4	/	0.6	/	/
CCCCCCCCN1C(=O)[C@@H](CC(=O)N2CCCCC2)C[C@@]2(C(=O)OC)C1=C[C@H](COCc1ccccc1)O[C@@H]2C	-1.0	0.1	/	/	/	0.7	/	/
C#CCCN([C@@H](CC(C)C)C(=O)OC)S(=O)(=O)c1ccc(F)cc1Br	6.9	11.6	/	/	/	-0.3	/	/
O=C(CN1C(=O)c2ccccc2S1(=O)=O)c1ccc2c(c1)OCCO2	-5.2	-3.1	2.2	69.1	1.6	-0.1	84.8*	66.4
CCC(=O)Nc1ccc(C(=O)NCc2ccccn2)cc1	-4.0	-13.2	8.4	1.2	0.0	-0.1	/	/
Cc1ccc2nc(N3C(=O)C(O)=C(C(=O)c4cc5ccccc5o4)C3c3cccs3)sc2c1 (stereo unspecified)	/	/	8.0	-124.2	6.8	/	/	/
COc1cccc(NC(=O)Nc2ccc(Cc3ccncc3)cc2)c1	5.0	2.5	0.8	55.3	-2.6	-0.6	41.5	30.2
Cc1c(O)c(CN(C)C)cc2c1oc(=O)c1ccccc12	-5.7	-9.7	20.2	-11.1	1.3	-0.1	/	/
CCN(CC)c1ccc(C(=C2C=CC(=[N+](CC)CC)C=C2)c2ccccc2)cc1	3.8	-15.5	/	101.1*	/	0.7	99.2*	98.4*
O=C(Nc1c(-c2ccc(F)cc2)nc2ncccn12)c1ccccc1	-69.4	-238.8	/	/	/	7.6	/	/
Cc1nn(Cc2ccc(C(=O)Nc3nccs3)cc2)c(C)c1Cl	-0.4	3.2	-1.3	68.3	3.0	0.6	62.6	42.6
Cc1cccn2c(=O)c3cc(C(=O)NC4CCCCC4)c(=N)n(CCN4CCOCC4)c3nc12	-139.2	-382.8	-3.9	-9.1	4.0	8.4	/	/
